# Test results reported in BindingDB's records for doi:10.1021/jm300238h (Sanford-Burnham Medical Research Institute, 2012).
# Target: Protease (Human immunodeficiency virus 1, UniProt Q9YQ12)
# Assay: Inhibition of wild type HIV1 protease by FRET assay
# In short: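 Recombinant HIV-1 protease Q7K, desalted into 20 mM sodium acetate pH 5, apparent concentration ~50 nM (UV 280 nm). Inhibitors in DMSO, 12 concentrations, added with protease to buffer pH 4.7 (0.1 M NaOAc, 1 M NaCl, 1 mM EDTA, 1 mM DTT, 2% DMSO, 1 mg/mL BSA). Cleavage started by injecting EDANS/DABCYL peptide substrate. Ki from initial velocities fitted to the Morrison equation.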
# Chain of Protease (Q9YQ12 whole entry): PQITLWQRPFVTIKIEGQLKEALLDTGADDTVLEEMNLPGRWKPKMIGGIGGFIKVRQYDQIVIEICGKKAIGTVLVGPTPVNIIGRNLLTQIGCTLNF
smiles,measurement,value
"COc1ccc(S(=O)(=O)N(CC(C)C)C[C@@H](O)[C@H](Cc2ccccc2)NC(=O)[C@@H]2CN(c3cccc(C(C)=O)c3)C(=O)O2)cc1 [(5S)-3-(3-Acetylphenyl)-N-[(1S,2R)-1-benzyl-2-hydroxy-3-[isobutyl[(4-methoxyphenyl)sulfonyl]amino]propyl]-2-oxooxazolidine-5-carboxamide]",Ki,1 pM
